Source: ChEMBL document CHEMBL3108769, “Development of 1,8-naphthalimides as clathrin inhibitors” (J Med Chem, 2014)
Active and inactive are the calls of the source. The calls are words filed in the database; no cut-off is given here.

Assays:
[1] = tested on: U2OS; experiment: Inhibition of clathrin in human U2OS cells assessed as texas red-Tf endocytosis incubated 30 mins prior to texas red-Tf addition measured after 8 mins; format: cell-based
Procedure, shortened: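 U2OS cells preincubated 30 min with inhibitor (1 to 300 μM) or vehicle, then 4 μg/mL Tf-A594 added for 8 min at 37 °C. Uptake quantified by automated imaging and analysis, ~1200 cells per point. IC50 fitted; reported as mean ±95% CI from three wells.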

[2] = Inhibition of phosphotidylserine-stimulated sheep brain dynamin 1 GTPase activity assessed as inhibition of phosphate release from GTP after 30 mins by malachite green reagent method; set-up: species or system Ovis aries
Procedure, shortened: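 Native dynamin I purified from sheep brain (peripheral membrane fraction, GST-Amph2-SH3-sepharose affinity). Dynamin (20 nM) stimulated by 4 μg/mL sonicated phosphatidylserine with compound for 30 min at 37 °C. Buffer: 5 mM Tris-HCl pH 7.4, 10 mM NaCl, 2 mM Mg2+, 1 μg/mL leupeptin, 0.1 mM PMSF, 0.3 mM GTP. Phosphate release read by malachite green.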

[3] = target: T1, Clathrin heavy chain 1 (Homo sapiens, UniProt Q00610); experiment: Inhibition of recombinant GST-tagged clathrin heavy chain (unknown origin) at 100 uM after 1 hr by ELISA
T1 sequence (Q00610 whole entry): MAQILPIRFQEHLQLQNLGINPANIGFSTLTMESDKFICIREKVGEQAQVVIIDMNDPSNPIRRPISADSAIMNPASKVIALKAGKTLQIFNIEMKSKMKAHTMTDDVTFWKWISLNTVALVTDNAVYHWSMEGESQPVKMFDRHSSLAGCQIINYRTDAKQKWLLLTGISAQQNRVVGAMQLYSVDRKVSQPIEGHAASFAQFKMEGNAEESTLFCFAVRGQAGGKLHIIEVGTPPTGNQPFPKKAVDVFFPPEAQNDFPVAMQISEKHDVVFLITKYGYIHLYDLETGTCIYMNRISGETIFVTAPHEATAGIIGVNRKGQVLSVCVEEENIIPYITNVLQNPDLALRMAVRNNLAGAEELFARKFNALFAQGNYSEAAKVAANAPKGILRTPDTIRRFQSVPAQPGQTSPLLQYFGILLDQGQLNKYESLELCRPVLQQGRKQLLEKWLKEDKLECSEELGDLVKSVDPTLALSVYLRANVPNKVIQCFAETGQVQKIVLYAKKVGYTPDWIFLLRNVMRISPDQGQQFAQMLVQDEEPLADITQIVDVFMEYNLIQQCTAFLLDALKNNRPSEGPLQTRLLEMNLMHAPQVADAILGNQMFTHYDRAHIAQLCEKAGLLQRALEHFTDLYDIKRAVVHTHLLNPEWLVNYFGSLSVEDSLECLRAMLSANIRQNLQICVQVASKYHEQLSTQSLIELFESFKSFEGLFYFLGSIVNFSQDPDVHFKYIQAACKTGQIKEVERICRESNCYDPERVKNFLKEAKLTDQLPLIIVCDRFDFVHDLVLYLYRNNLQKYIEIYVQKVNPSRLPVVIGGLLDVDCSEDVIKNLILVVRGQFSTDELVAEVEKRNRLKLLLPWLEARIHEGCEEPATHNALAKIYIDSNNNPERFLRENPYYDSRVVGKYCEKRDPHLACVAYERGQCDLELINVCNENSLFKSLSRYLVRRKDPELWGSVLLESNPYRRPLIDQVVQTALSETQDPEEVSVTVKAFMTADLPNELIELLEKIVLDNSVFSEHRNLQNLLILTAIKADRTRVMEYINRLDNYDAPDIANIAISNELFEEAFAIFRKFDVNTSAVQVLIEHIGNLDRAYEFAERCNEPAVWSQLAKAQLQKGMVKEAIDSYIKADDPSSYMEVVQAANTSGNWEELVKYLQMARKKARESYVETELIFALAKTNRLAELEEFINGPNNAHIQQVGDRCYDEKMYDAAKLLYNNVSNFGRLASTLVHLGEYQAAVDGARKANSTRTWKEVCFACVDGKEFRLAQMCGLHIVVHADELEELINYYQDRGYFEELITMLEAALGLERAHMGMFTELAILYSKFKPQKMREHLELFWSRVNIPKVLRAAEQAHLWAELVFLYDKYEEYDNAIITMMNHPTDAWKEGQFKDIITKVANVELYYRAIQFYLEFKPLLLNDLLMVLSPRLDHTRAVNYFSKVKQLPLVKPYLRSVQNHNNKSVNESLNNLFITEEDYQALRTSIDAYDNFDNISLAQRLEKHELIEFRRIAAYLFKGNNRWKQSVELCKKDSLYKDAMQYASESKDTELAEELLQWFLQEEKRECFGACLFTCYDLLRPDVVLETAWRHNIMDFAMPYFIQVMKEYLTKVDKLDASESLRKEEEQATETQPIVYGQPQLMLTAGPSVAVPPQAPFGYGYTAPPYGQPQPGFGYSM

[4] = species: Ovis aries; experiment: Inhibition of phosphotidylserine-stimulated sheep brain dynamin 1 GTPase activity assessed as inhibition of phosphate release from GTP at 100 uM after 30 mins by malachite green reagent method
[5] = species: Ovis aries; conditions: 300 uM
[6] = target: T1, Clathrin heavy chain 1; experiment: Inhibition of recombinant GST-tagged clathrin heavy chain (unknown origin) after 1 hr by ELISA

inhibition [3]	Structure (SMILES)	inhibition [1]	other results
–	Nc1ccccc1CN1C(=O)c2cccc3cc(S(=O)(=O)O)cc(c23)C1=O	inactive	IC50 [2]: 108 µM
inactive	Nc1ccc(CN2C(=O)c3cccc4c(N)ccc(c34)C2=O)cc1	–	–
inactive	Nc1ccc(CN2C(=O)c3cccc4c(Br)ccc(c34)C2=O)cc1	–	–
inactive	Nc1ccc(CN2C(=O)c3cc([N+](=O)[O-])cc4cc([N+](=O)[O-])cc(c34)C2=O)cc1	–	–
inactive	Nc1ccc(CN2C(=O)c3cccc4c(S(=O)(=O)O)ccc(c34)C2=O)cc1	–	–
–	O=C1c2cccc3cc(S(=O)(=O)O)cc(c23)C(=O)N1Cc1ccc(Cl)cc1	inactive	IC50 [2]: 111 µM
inactive	Nc1ccc(CN2C(=O)c3cccc4c(Cl)ccc(c34)C2=O)cc1	–	–
–	O=C(O)c1ccc(CN2C(=O)c3cccc4cc(S(=O)(=O)O)cc(c34)C2=O)cc1	inactive	IC50 [2]: 185 µM
–	Nc1cccc(CN2C(=O)c3cccc4cc(S(=O)(=O)O)cc(c34)C2=O)c1	inactive	IC50 [2]: 264 µM
inactive	Nc1ccc(N2C(=O)c3cccc4cc(S(=O)(=O)O)cc(c34)C2=O)cc1	inactive	inhibition [4]: inactive
–	O=C1c2cccc3cc(S(=O)(=O)O)cc(c23)C(=O)N1Cc1ccc(O)cc1	inactive	inhibition [5]: inactive
–	O=C1c2cccc3cc(S(=O)(=O)O)cc(c23)C(=O)N1Cc1ccc(F)cc1	inactive	IC50 [2]: 306 µM
–	Cc1ccc(CN2C(=O)c3cccc4cc(S(=O)(=O)O)cc(c34)C2=O)cc1	inactive	inhibition [5]: inactive
–	CCCN1C(=O)c2cccc3c(N)c(S(=O)(=O)O)cc(c23)C1=O	–	IC50 [6]: 120 µM
inactive	Nc1ccc(CN2C(=O)c3cccc4c([N+](=O)[O-])ccc(c34)C2=O)cc1	–	–
inactive	Nc1ccc(CN2C(=O)c3cccc4cc(O)cc(c34)C2=O)cc1	–	–
inactive	Nc1ccc(CN2C(=O)c3cccc4cccc(c34)C2=O)cc1	–	–
inactive	O=C1c2cccc3cc(S(=O)(=O)O)cc(c23)C(=O)N1Cc1ccc([N+](=O)[O-])cc1	inactive	IC50 [2]: 49 µM
inactive	COc1cc2c3c(cccc3c1)C(=O)N(Cc1ccc(N)cc1)C2=O	–	–
–	O=C1c2cccc3cc(S(=O)(=O)O)cc(c23)C(=O)N1Cc1ccccc1	inactive	inhibition [5]: inactive
–	CN(C)c1ccc(CN2C(=O)c3cccc4cc(S(=O)(=O)O)cc(c34)C2=O)cc1	inactive	inhibition [5]: inactive
inactive	Nc1ccc(CN2C(=O)c3cccc4cc(N)cc(c34)C2=O)cc1	–	–
–	Nc1ccc(CN2C(=O)c3cccc4cc(S(=O)(=O)O)cc(c34)C2=O)cc1	inactive	inhibition [4]: inactive
–	COc1ccc(CN2C(=O)c3cccc4cc(S(=O)(=O)O)cc(c34)C2=O)cc1	inactive	inhibition [5]: inactive
inactive	Nc1ccc(CN2C(=O)c3cccc4cc([N+](=O)[O-])cc(c34)C2=O)cc1	–	–
inactive	Nc1ccc(CN2C(=O)c3cccc4cc(Br)cc(c34)C2=O)cc1	–	–
–	O=C1c2cccc3cc(S(=O)(=O)O)cc(c23)C(=O)N1Cc1ccc(Br)cc1	inactive	inhibition [5]: inactive
